For series [1], the target named is Leucine-rich repeat serine/threonine-protein kinase 2 (Mus musculus) (UniProt Q5S006). Kind of series: In vivo inhibition of LRRK2 in C57Bl/6 mouse brain assessed as reduction in pSer935 LRRK2 at 10 to 120 mg/kg administered for 11 days and measured for 8 to 24 hrs by Western blotting analysis. It is filed as functional, organism-based. As to conditions: dose 10-120 mg/kg, time 11.0 day. The method in brief: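 Male C57Bl/6 mice, singly housed on a reversed light cycle. Fed drug diet targeted to 3, 10, 30, 60 or 120 mg/kg/day (assuming 3 g/day intake), or untreated diet, for 11 days. Killed 4, 8 or 24 h after dark-cycle onset, n = 5 per group. Cortex immunoblotted for pSer935/total LRRK2 and total LRRK2/GAPDH. Total LRRK2 detected with MJFF2 antibody.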
Leucine-rich repeat serine/threonine-protein kinase 2 (Mus musculus), sequence (Q5S006 whole entry): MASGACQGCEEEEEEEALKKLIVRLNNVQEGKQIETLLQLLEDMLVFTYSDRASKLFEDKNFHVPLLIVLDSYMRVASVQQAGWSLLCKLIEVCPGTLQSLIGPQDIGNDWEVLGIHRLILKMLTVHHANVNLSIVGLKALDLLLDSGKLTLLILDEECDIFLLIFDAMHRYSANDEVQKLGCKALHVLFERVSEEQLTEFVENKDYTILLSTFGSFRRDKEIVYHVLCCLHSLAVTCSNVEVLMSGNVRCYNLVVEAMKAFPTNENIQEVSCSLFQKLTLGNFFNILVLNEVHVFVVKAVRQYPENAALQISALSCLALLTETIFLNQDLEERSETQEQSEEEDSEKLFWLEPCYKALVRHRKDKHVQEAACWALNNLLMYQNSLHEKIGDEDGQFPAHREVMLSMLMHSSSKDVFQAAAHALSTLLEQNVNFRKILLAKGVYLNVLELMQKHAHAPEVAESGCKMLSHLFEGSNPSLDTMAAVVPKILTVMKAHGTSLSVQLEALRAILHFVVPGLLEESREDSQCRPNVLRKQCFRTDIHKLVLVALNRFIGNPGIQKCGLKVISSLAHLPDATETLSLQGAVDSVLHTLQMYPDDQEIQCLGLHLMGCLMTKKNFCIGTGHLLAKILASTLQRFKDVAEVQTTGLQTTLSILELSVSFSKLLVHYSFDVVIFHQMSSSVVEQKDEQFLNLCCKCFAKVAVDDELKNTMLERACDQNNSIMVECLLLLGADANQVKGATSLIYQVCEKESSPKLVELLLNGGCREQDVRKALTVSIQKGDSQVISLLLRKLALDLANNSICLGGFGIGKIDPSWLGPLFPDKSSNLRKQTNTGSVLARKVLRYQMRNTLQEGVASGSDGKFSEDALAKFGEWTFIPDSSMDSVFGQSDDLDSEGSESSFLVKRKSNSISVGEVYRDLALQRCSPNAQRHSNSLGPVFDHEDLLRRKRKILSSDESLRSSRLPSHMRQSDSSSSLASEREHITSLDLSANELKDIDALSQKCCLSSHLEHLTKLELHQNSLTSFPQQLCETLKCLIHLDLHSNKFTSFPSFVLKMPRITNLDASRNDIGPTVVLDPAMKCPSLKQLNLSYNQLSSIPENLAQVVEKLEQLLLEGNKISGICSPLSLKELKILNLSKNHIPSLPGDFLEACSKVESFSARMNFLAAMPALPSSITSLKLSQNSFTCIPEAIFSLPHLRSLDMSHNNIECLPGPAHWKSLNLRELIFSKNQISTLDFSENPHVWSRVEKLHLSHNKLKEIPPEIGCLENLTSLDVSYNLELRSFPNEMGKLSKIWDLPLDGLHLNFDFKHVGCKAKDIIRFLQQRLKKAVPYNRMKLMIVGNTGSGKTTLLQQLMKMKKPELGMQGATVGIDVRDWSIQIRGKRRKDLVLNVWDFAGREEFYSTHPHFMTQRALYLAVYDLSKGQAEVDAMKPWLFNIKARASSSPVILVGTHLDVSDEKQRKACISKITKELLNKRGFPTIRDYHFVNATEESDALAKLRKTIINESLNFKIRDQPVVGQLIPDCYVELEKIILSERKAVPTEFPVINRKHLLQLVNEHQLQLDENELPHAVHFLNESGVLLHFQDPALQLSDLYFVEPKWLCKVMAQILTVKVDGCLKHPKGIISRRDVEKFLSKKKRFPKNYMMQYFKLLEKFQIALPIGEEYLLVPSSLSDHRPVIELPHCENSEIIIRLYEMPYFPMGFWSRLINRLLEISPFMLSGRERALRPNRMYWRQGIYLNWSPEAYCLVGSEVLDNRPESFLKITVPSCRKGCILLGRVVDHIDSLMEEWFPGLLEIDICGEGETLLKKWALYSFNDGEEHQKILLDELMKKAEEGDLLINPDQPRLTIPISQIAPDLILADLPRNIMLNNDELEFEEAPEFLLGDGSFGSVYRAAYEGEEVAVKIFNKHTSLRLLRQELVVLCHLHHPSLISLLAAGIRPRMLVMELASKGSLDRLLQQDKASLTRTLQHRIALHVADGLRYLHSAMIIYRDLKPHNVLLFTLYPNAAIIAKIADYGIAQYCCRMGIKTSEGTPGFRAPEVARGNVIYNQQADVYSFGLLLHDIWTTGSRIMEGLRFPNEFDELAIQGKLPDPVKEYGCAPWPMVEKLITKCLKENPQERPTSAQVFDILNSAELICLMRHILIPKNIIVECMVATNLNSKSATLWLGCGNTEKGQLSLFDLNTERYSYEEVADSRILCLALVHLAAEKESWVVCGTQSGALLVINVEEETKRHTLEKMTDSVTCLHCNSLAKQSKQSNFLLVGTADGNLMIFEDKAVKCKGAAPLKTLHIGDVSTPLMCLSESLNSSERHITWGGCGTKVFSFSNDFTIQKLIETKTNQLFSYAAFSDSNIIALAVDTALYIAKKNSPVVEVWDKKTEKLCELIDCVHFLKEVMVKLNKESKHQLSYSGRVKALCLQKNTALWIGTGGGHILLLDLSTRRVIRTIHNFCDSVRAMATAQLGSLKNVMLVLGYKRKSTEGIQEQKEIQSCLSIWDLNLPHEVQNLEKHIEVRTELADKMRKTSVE

Series [2] has the same target. Kind of series: In vivo inhibition of LRRK2 in 20 weeks old MitoPark mouse lung assessed as reduction in pSer935 LRRK2 level at 30 mg/kg/day administered for 15 weeks by Western blotting analysis. It is filed as functional, organism-based. The gist of the method: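 MitoPark mice on drug-containing diet targeted to 30 mg/kg/day from 5 weeks of age, with the diet reformulated every 3 weeks to hold the target. Untreated-diet MitoPark and wild-type littermate controls. Killed by CO2 at 20 weeks of age. Lung and kidney taken from 5 mice per group for pSer935 and total LRRK2 immunoblots.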

Series [3] is described as follows: AUC in C57Bl/6 mouse at 10 mg/kg, po measured after 480 mins by LC-MS/MS analysis. It is filed as ADME, organism-based. The settings on record: in vivo. The gist of the method:
(§1)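 Male C57Bl/6 mice (20-25 g) given a single IV dose (2 mg/kg) or oral dose (10 mg/kg). Blood was sampled at 5, 15, 30, 60, 120, 240, 360 and 480 min and plasma prepared by centrifugation. Plasma drug levels were measured by LC/MS/MS. Values are mean (CV%), N=3.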

Series [4] is described as follows: AUC in C57Bl/6 mouse at 2 mg/kg, iv measured after 480 mins by LC-MS/MS analysis. The settings on record: in vivo. It is filed as ADME, organism-based. The method in brief:
as §1

A short description of series [5]: Effect on spontaneous locomotor activity in C57Bl/6 mouse assessed as rearing behaviour administered for 11 days by truScan photo beam activity system analysis. The format is toxicity. The settings on record: in vivo, 264 h, time 11 day. The method in brief: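 Male C57Bl/6 mice, singly housed on a reversed 12 h light cycle, were fed diet formulated to give 3, 10, 30, 60 or 120 mg/kg/day (assumes 3 g/day intake) or untreated diet for 11 days. Body weight and food intake were monitored. Spontaneous locomotion and rearing were recorded over 60 min. On day 11, mice were euthanized 4, 8 or 24 h after dark onset and plasma and brain drug levels measured; n = 5 per group.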

Series [6] concerns Mus musculus. Kind of series: Effect on behavioral changes in 14 weeks old MitoPark mouse striatum assessed as TH level at 30 mg/kg/day by […] relative to control. It is filed as functional. The method in brief: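 Striatal protein (20 μg) from diet-treated MitoPark and wild-type mice was denatured at 70 °C for 10 min and run on 3-8% Tris-acetate gels. Blots were probed with anti-tyrosine hydroxylase and anti-GAPDH overnight at 4 °C, then an HRP secondary. TH is expressed as % of control.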

Series [7] has as its system Mus musculus. Description: Effect on behavioral phenotype in 8 weeks old MitoPark mouse assessed as locomotor activity at 30 mg/kg/day administered for 3 weeks and measured after 60 mins by truScan photo beam activity system analysis. It is filed as functional, organism-based. The gist of the method: (§2)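 MitoPark mice, 5 weeks old, were allocated by baseline 60-min LMA to untreated diet or diet targeting 30 mg/kg/day (reformulated every 3 weeks). Wild-type littermates received vehicle diet. Body weight and food intake were recorded weekly. 60-min LMA (distance, rearing) was run at 8, 11, 14 and 17 weeks of age.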

Series [8] relates to Mus musculus. Kind of series: Effect on body weight in MitoPark mouse at 30 mg/kg administered for 15 weeks. It is filed as functional, organism-based. The method in brief:
as §2

Series [9] deals with T1, Mitogen-activated protein kinase kinase kinase 5 (Homo sapiens, UniProt Q99683).
T1 sequence (Q99683 whole entry): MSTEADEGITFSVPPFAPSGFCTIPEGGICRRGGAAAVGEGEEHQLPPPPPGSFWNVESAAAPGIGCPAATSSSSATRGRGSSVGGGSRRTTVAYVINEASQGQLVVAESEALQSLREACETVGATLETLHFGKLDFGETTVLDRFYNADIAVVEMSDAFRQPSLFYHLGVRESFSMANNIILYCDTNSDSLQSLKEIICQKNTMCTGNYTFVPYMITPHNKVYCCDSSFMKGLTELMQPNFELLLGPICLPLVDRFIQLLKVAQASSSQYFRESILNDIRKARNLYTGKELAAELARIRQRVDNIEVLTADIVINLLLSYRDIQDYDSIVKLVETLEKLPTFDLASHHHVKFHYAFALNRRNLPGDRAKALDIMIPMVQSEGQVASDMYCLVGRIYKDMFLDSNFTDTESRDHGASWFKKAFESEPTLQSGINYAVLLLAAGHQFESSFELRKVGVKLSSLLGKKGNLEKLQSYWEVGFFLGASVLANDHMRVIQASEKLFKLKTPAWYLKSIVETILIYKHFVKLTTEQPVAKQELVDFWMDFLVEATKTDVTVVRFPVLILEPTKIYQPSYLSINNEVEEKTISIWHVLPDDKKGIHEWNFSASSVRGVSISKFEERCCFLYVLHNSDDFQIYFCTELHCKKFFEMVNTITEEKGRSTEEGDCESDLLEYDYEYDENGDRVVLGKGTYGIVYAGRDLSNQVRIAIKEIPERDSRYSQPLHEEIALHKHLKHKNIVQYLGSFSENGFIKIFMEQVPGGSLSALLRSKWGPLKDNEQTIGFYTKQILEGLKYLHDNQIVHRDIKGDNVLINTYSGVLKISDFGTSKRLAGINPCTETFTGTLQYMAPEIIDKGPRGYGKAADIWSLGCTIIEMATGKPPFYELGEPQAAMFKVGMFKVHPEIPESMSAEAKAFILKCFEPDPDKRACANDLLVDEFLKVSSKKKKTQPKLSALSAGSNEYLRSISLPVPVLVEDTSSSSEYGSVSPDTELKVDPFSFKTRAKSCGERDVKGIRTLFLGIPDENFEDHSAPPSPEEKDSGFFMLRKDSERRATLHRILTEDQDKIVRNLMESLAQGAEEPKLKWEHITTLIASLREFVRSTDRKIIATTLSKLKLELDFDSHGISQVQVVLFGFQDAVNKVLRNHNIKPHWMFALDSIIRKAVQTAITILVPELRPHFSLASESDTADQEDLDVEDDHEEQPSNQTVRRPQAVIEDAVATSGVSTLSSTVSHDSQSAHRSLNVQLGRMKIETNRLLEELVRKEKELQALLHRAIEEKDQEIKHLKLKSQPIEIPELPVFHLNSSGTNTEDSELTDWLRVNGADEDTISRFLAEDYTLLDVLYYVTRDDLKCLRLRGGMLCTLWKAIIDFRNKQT
Description: Inhibition of MAP3K5 (unknown origin).

The nature of series [10]: Cmax in C57Bl/6 mouse at 10 mg/kg, po measured after 480 mins by LC-MS/MS analysis. It is filed as ADME, organism-based. The settings on record: in vivo. The gist of the method: as §1
The nature of series [11]: MRT in C57Bl/6 mouse at 2 mg/kg, iv measured after 480 mins by LC-MS/MS analysis. It is filed as ADME, organism-based. The settings on record: in vivo. The method in brief:
as §1

The source made the active and inactive calls. The calls are words filed in the database; no cut-off is given here.

The term AUC denotes the area under the concentration-time curve, a measure of exposure. As a reminder, the IC50 is the midpoint of a concentration-inhibition curve. The low end stands for higher potency, the high end for lower potency. As usually defined, the Cmax is the highest concentration seen after dosing. The term MRT denotes the average time that molecules of a dose stay in the body.

Take `C[C@@H]1CN(c2cc(-c3n[nH]c4ccc(OC5(C)CC5)cc34)ncn2)C[C@H](C)O1` [MLi-2]: the inhibition entry in [1] and in series [2] was “Active” throughout. Moreover, the AUC at 8 h was 1.5 µM·h in series [3] and 0.664 µM·h in [4]. In addition, the Activity result was “Non-Toxic” in series [5] and 42.6% in series [6]. Moreover, in [7], the result was Active. Moreover, the result in series [8] was inactive. Further, in series [9], half-maximal inhibition (IC50) required 428 nM. This compound also gave a maximum concentration (Cmax) in series [10] of 298 nM. The MRT in [11] worked out at 2.7 h.

For the origin of these results see ChEMBL document CHEMBL5653623 (J Pharmacol Exp Ther, 2015).
